The term inhibition denotes the percentage by which the read-out fell short of the control.

The source of these data is ChEMBL document CHEMBL4020787, “Lodopyridones B and C from a marine sediment-derived bacterium Saccharomonospora sp” (Bioorg Med Chem Lett, 2017).

For assay [1], the target named is Beta-secretase 1 (Homo sapiens) (UniProt P56817). Nature of the assay: Inhibition of BACE1 (unknown origin) at 1 to 100 uM using Rh-EVNLDAEFK-Quencher as substrate after 60 mins by fluorescence spectroscopy. In short, it runs like this:
(§1)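 Enzyme tested across a concentration series, with isoliquiritigenin as the reference drug. Activity is reported as percent inhibition.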

Assay [2] shares this target. Nature of the assay: Inhibition of BACE1 (unknown origin) at <100 nM using Rh-EVNLDAEFK-Quencher as substrate after 60 mins by fluorescence spectroscopy. In short, it runs like this:
as §1

Assay [3] shares this target. The assay can be described thus: Inhibition of BACE1 (unknown origin) at 100 uM using Rh-EVNLDAEFK-Quencher as substrate after 60 mins by fluorescence spectroscopy relative to control. The method in brief:
as §1

The target is the same in assay [4]. Nature of the assay: Inhibition of BACE1 in human SH-SY5Y cells assessed as decrease in amyloid beta (1 to 40) production at 1000 uM after 24 hrs by ELISA relative to control. In kind it is cell-based. The method in brief: (§2)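 SH-SY5Y cells were exposed to the compound, and released Aβ40 and Aβ42 were quantified separately as percent of untreated control. Isoliquiritigenin was run in parallel as the reference drug.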

Assay [5] shares this target. The assay can be described thus: Inhibition of BACE1 in human SH-SY5Y cells assessed as decrease in amyloid beta (1 to 42) production at 1000 uM after 24 hrs by ELISA relative to control. It counts as cell-based. In short, it runs like this: as §2
Assay [6] shares this target. Nature of the assay: Inhibition of BACE1 in human SH-SY5Y cells assessed as decrease in amyloid beta (1 to 40) production after 24 hrs by ELISA relative to control. It counts as cell-based. The method in brief: as §2
A general note: An ELISA detects its analyte on a solid surface through an enzyme-linked reagent.

Assay [7] has the same target. The assay can be described thus: Inhibition of BACE1 in human SH-SY5Y cells assessed as decrease in amyloid beta (1 to 42) production after 24 hrs by ELISA relative to control. It counts as cell-based. In short, it runs like this:
as §2

The source made the active and inactive calls. The calls are words filed in the database; no cut-off is given here.

Sequence of Beta-secretase 1 (Homo sapiens) (P56817 whole entry): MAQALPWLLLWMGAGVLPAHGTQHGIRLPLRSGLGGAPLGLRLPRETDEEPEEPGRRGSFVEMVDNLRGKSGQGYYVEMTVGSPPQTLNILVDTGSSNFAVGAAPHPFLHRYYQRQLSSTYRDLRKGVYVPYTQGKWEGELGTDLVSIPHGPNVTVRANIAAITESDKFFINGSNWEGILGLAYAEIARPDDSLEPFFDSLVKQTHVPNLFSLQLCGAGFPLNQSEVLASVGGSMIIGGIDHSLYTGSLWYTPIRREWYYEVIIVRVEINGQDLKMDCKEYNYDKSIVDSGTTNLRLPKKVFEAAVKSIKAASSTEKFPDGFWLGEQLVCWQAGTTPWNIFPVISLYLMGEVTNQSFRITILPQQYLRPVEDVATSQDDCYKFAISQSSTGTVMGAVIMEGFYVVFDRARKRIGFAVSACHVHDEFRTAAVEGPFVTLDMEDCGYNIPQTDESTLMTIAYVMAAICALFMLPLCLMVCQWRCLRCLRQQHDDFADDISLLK

Turning to `COc1c(-c2csc(-c3ccc4cc(Cl)ccc4n3)n2)n(C)c(C(=O)NCCO)c([S+](C)[O-])c1=O` (stereo not drawn), the inhibition entry in assay [1] is “Dose-dependent effect”; in assay [3] it was 51%. Also, the inhibition result in assay [2] was “inactive”.
`COc1c(-c2csc(-c3ccc4cc(Cl)ccc4n3)n2)n(C)c(C(=O)NCCOC(C)=O)c(SC)c1=O`: the inhibition in assay [4] is 41%; in assay [1], “Dose-dependent effect”; in assay [5] it was 49%; in assay [6] it was “Dose-dependent effect”; in assay [3], 60%; in assay [7], “Dose-dependent effect”. For the same molecule, the inhibition entry in assay [2] is “inactive”.
For the molecule `COc1c(-c2csc(-c3ccc4cc(Cl)ccc4n3)n2)n(C)c(C(=O)NCCO)c(SC)c1=O`, the values for the inhibition result in assay [1] and in assay [3] were “Dose-dependent effect” and 42%, respectively. The inhibition result in assay [2] is “inactive”.
